According to ChEMBL document CHEMBL1155153, “Measurement of voriconazole activity against Candida albicans, C. glabrata, and C. parapsilosis isolates using time-kill methods validated by high-performance liquid chromatography” (2007):
≈ marks a conversion by molar mass, not a printed value.

Columns and labels:
Assay type in all cases: functional
Candida albicans [1] = experiment: Antifungal activity against Candida albicans ATCC 90029 by Etest
In short: (§1)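 MIC by Etest, checked against the CLSI (NCCLS M27-A2) broth microdilution method. Both methods agreed within twofold.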

Candida albicans [2] = experiment: Antifungal activity against Candida albicans SC5314 by Etest; in short: as §1
Nakaseomyces glabratus [3] = experiment: Antifungal activity against Candida glabrata isolate 1 by Etest; in short: as §1
Nakaseomyces glabratus [4] = experiment: Antifungal activity against Candida glabrata isolate 2 by Etest; in short: as §1
Candida parapsilosis [5] = experiment: Antifungal activity against Candida parapsilosis isolate 1 by Etest; details: Lodderomyces parapsilosis; in short: as §1
Candida parapsilosis [6] = experiment: Antifungal activity against Candida parapsilosis isolate 2 by Etest; details: Lodderomyces parapsilosis
Candida albicans [7] = experiment: Antifungal activity against Candida albicans ATCC 90029 assessed as maximum log cell kill at MIC after 24 hrs by time-kill method
Candida albicans [8] = experiment: Antifungal activity against Candida albicans ATCC 90029 assessed as maximum log cell kill at 4 times MIC after 24 hrs by time-kill method
Candida albicans [9] = experiment: Antifungal activity against Candida albicans ATCC 90029 assessed as maximum log cell kill at 16 times MIC after 24 hrs by time-kill method
Candida albicans [10] = experiment: Antifungal activity against Candida albicans ATCC 90029 assessed as maximum log cell kill at MIC after 24 to 48 hrs by time-kill method
Candida albicans [11] = experiment: Antifungal activity against Candida albicans ATCC 90029 assessed as maximum log cell kill at 4 times MIC after 24 to 48 hrs by time-kill method
Candida albicans [12] = experiment: Antifungal activity against Candida albicans ATCC 90029 assessed as maximum log cell kill at 16 times MIC after 24 to 48 hrs by time-kill method
Candida albicans [13] = experiment: Antifungal activity against Candida albicans ATCC 90029 assessed as maximum log cell kill at MIC after >48 hrs by time-kill method
Candida albicans [14] = experiment: Antifungal activity against Candida albicans ATCC 90029 assessed as maximum log cell kill at 4 times MIC after >48 hrs by time-kill method
Candida albicans [15] = experiment: Antifungal activity against Candida albicans ATCC 90029 assessed as maximum log cell kill at 16 times MIC after >48 hrs by time-kill method
Candida albicans [16] = experiment: Antifungal activity against Candida albicans SC5314 assessed as maximum log cell kill at MIC after 24 hrs by time-kill method
Candida albicans [17] = experiment: Antifungal activity against Candida albicans SC5314 assessed as maximum log cell kill at 4 times MIC after 24 hrs by time-kill method
Candida albicans [18] = experiment: Antifungal activity against Candida albicans SC5314 assessed as maximum log cell kill at 16 times MIC after 24 hrs by time-kill method
Candida albicans [19] = experiment: Antifungal activity against Candida albicans SC5314 assessed as maximum log cell kill at MIC after 24 to 48 hrs by time-kill method
Nakaseomyces glabratus [20] = experiment: Antifungal activity against Candida glabrata isolate 1 assessed as maximum log cell kill at 4 times MIC after 24 hrs by time-kill method
Candida albicans [21] = experiment: Antifungal activity against Candida albicans SC5314 assessed as maximum log cell kill at 4 times MIC after 24 to 48 hrs by time-kill method
Candida albicans [22] = experiment: Antifungal activity against Candida albicans SC5314 assessed as maximum log cell kill at 16 times MIC after 24 to 48 hrs by time-kill method
Nakaseomyces glabratus [23] = experiment: Antifungal activity against Candida glabrata isolate 1 assessed as maximum log cell kill at MIC after 24 hrs by time-kill method
Nakaseomyces glabratus [24] = experiment: Antifungal activity against Candida glabrata isolate 1 assessed as maximum log cell kill at 16 times MIC after 24 hrs by time-kill method
Nakaseomyces glabratus [25] = experiment: Antifungal activity against Candida glabrata isolate 1 assessed as maximum log cell kill at MIC after 24 to 48 hrs by time-kill method
Nakaseomyces glabratus [26] = experiment: Antifungal activity against Candida glabrata isolate 1 assessed as maximum log cell kill at 4 times MIC after 24 to 48 hrs by time-kill method
Nakaseomyces glabratus [27] = experiment: Antifungal activity against Candida glabrata isolate 1 assessed as maximum log cell kill at 16 times MIC after 24 to 48 hrs by time-kill method
Nakaseomyces glabratus [28] = experiment: Antifungal activity against Candida glabrata isolate 1 assessed as maximum log cell kill at MIC after >48 hrs by time-kill method
Nakaseomyces glabratus [29] = experiment: Antifungal activity against Candida glabrata isolate 1 assessed as maximum log cell kill at 4 times MIC after >48 hrs by time-kill method
Nakaseomyces glabratus [30] = experiment: Antifungal activity against Candida glabrata isolate 1 assessed as maximum log cell kill at 16 times MIC after >48 hrs by time-kill method
Nakaseomyces glabratus [31] = experiment: Antifungal activity against Candida glabrata isolate 2 assessed as maximum log cell kill at MIC after 24 hrs by time-kill method
Nakaseomyces glabratus [32] = experiment: Antifungal activity against Candida glabrata isolate 2 assessed as maximum log cell kill at 4 times MIC after 24 hrs by time-kill method
Nakaseomyces glabratus [33] = experiment: Antifungal activity against Candida glabrata isolate 2 assessed as maximum log cell kill at 16 times MIC after 24 hrs by time-kill method
Nakaseomyces glabratus [34] = experiment: Antifungal activity against Candida glabrata isolate 2 assessed as maximum log cell kill at MIC after 24 to 48 hrs by time-kill method
Nakaseomyces glabratus [35] = experiment: Antifungal activity against Candida glabrata isolate 2 assessed as maximum log cell kill at 4 times MIC after 24 to 48 hrs by time-kill method
Nakaseomyces glabratus [36] = experiment: Antifungal activity against Candida glabrata isolate 2 assessed as maximum log cell kill at 16 times MIC after 24 to 48 hrs by time-kill method
Nakaseomyces glabratus [37] = experiment: Antifungal activity against Candida glabrata isolate 2 assessed as maximum log cell kill at MIC after >48 hrs by time-kill method
Nakaseomyces glabratus [38] = experiment: Antifungal activity against Candida glabrata isolate 2 assessed as maximum log cell kill at 4 times MIC after >48 hrs by time-kill method
Nakaseomyces glabratus [39] = experiment: Antifungal activity against Candida glabrata isolate 2 assessed as maximum log cell kill at 16 times MIC after >48 hrs by time-kill method
Candida parapsilosis [40] = experiment: Antifungal activity against Candida parapsilosis isolate 1 assessed as maximum log cell kill at MIC after 24 hrs by time-kill method
Candida parapsilosis [41] = experiment: Antifungal activity against Candida parapsilosis isolate 1 assessed as maximum log cell kill at 4 times MIC after 24 hrs by time-kill method
Candida parapsilosis [42] = experiment: Antifungal activity against Candida parapsilosis isolate 1 assessed as maximum log cell kill at 16 times MIC after 24 hrs by time-kill method
Candida parapsilosis [43] = experiment: Antifungal activity against Candida parapsilosis isolate 1 assessed as maximum log cell kill at MIC after 24 to 48 hrs by time-kill method
Candida parapsilosis [44] = experiment: Antifungal activity against Candida parapsilosis isolate 1 assessed as maximum log cell kill at 4 times MIC after 24 to 48 hrs by time-kill method
Candida parapsilosis [45] = experiment: Antifungal activity against Candida parapsilosis isolate 1 assessed as maximum log cell kill at 16 times MIC after 24 to 48 hrs by time-kill method
Candida parapsilosis [46] = experiment: Antifungal activity against Candida parapsilosis isolate 1 assessed as maximum log cell kill at MIC after >48 hrs by time-kill method
Candida parapsilosis [47] = experiment: Antifungal activity against Candida parapsilosis isolate 1 assessed as maximum log cell kill at 4 times MIC after >48 hrs by time-kill method
Candida parapsilosis [48] = experiment: Antifungal activity against Candida parapsilosis isolate 1 assessed as maximum log cell kill at 16 times MIC after >48 hrs by time-kill method
Candida parapsilosis [49] = experiment: Antifungal activity against Candida parapsilosis isolate 2 assessed as maximum log cell kill at MIC after 24 hrs by time-kill method
In short: (§2)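 Bloodstream isolate colonies from 48-h Sabouraud dextrose agar cultures were suspended in sterile water. […] Samples taken 0–72 h were plated for CFU. Value is the maximum log difference from drug-free control per time window. Run in duplicate.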

Candida parapsilosis [50] = experiment: Antifungal activity against Candida parapsilosis isolate 2 assessed as maximum log cell kill at 4 times MIC after 24 hrs by time-kill method; in short: as §2
Candida parapsilosis [51] = experiment: Antifungal activity against Candida parapsilosis isolate 2 assessed as maximum log cell kill at 16 times MIC after 24 hrs by time-kill method
Candida parapsilosis [52] = experiment: Antifungal activity against Candida parapsilosis isolate 2 assessed as maximum log cell kill at MIC after 24 to 48 hrs by time-kill method; in short: as §2
Candida parapsilosis [53] = experiment: Antifungal activity against Candida parapsilosis isolate 2 assessed as maximum log cell kill at 4 times MIC after 24 to 48 hrs by time-kill method; in short: as §2
Candida parapsilosis [54] = experiment: Antifungal activity against Candida parapsilosis isolate 2 assessed as maximum log cell kill at 16 times MIC after 24 to 48 hrs by time-kill method
Candida parapsilosis [55] = experiment: Antifungal activity against Candida parapsilosis isolate 2 assessed as maximum log cell kill at MIC after >48 hrs by time-kill method; in short: as §2
Candida parapsilosis [56] = experiment: Antifungal activity against Candida parapsilosis isolate 2 assessed as maximum log cell kill at 4 times MIC after >48 hrs by time-kill method; in short: as §2
Candida parapsilosis [57] = experiment: Antifungal activity against Candida parapsilosis isolate 2 assessed as maximum log cell kill at 16 times MIC after >48 hrs by time-kill method

With `C[C@@H](c1ncncc1F)[C@](O)(Cn1cncn1)c1ccc(F)cc1F` [VORICONAZOLE] the MIC (Candida albicans [1]) was 0.008 µg/mL (≈ 0.0229 µM), the MIC (Candida albicans [2]) was 0.012 µg/mL (≈ 0.0344 µM) and the MIC (Nakaseomyces glabratus [3]) was 0.19 µg/mL (≈ 0.544 µM). For the same compound, the MIC (Nakaseomyces glabratus [4]) was 0.032 µg/mL (≈ 0.0916 µM), the MIC (Candida parapsilosis [5]) was 0.008 µg/mL (≈ 0.0229 µM) and the MIC (Candida parapsilosis [6]) was 0.016 µg/mL (≈ 0.0458 µM). It also gave an LCK (Candida albicans [7]) of -1.23, an LCK (Candida albicans [8]) of -1.34 and an LCK (Candida albicans [9]) of -1.34. For the same compound, the LCK (Candida albicans [10]) was -1.77, the LCK (Candida albicans [11]) was -1.84 and the LCK (Candida albicans [12]) was -1.96. It also gave an LCK (Candida albicans [13]) of -1.63, an LCK (Candida albicans [14]) of -1.9 and an LCK (Candida albicans [15]) of -1.89. It also gave an LCK (Candida albicans [16]) of -0.61, an LCK (Candida albicans [17]) of -0.51 and an LCK (Candida albicans [18]) of -0.54. For the same compound, the LCK (Candida albicans [19]) was -0.56, the LCK (Nakaseomyces glabratus [20]) was -0.49 and the LCK (Candida albicans [21]) was -0.53. It also gave an LCK (Candida albicans [22]) of -0.58, an LCK (Nakaseomyces glabratus [23]) of -0.43 and an LCK (Nakaseomyces glabratus [24]) of -0.59. For the same compound, the LCK (Nakaseomyces glabratus [25]) was -0.74, the LCK (Nakaseomyces glabratus [26]) was -0.78 and the LCK (Nakaseomyces glabratus [27]) was -1. The LCK (Nakaseomyces glabratus [28]) was -0.99, the LCK (Nakaseomyces glabratus [29]) was -1.08 and the LCK (Nakaseomyces glabratus [30]) was -1.17. For the same compound, the LCK (Nakaseomyces glabratus [31]) was -1.02, the LCK (Nakaseomyces glabratus [32]) was -1.1 and the LCK (Nakaseomyces glabratus [33]) was -1.15. The LCK (Nakaseomyces glabratus [34]) was -2.23, the LCK (Nakaseomyces glabratus [35]) was -2.39 and the LCK (Nakaseomyces glabratus [36]) was -2.49. It also gave an LCK (Nakaseomyces glabratus [37]) of -2.78, an LCK (Nakaseomyces glabratus [38]) of -2.99 and an LCK (Nakaseomyces glabratus [39]) of -3.02. The LCK (Candida parapsilosis [40]) was -0.99, the LCK (Candida parapsilosis [41]) was -1.64 and the LCK (Candida parapsilosis [42]) was -1.68. The LCK (Candida parapsilosis [43]) was -0.91, the LCK (Candida parapsilosis [44]) was -2.67 and the LCK (Candida parapsilosis [45]) was -2.74. It also gave an LCK (Candida parapsilosis [46]) of -0.67, an LCK (Candida parapsilosis [47]) of -2.37 and an LCK (Candida parapsilosis [48]) of -2.69. The LCK (Candida parapsilosis [49]) was -1.86, the LCK (Candida parapsilosis [50]) was -2.7 and the LCK (Candida parapsilosis [51]) was -3.93. The LCK (Candida parapsilosis [52]) was -1.03, the LCK (Candida parapsilosis [53]) was -2.13 and the LCK (Candida parapsilosis [54]) was -3.94. For the same compound, the LCK (Candida parapsilosis [55]) was -0.88, the LCK (Candida parapsilosis [56]) was -1.12 and the LCK (Candida parapsilosis [57]) was -4.15.
